Measurements reported in ChEMBL document CHEMBL3352241, “Design, synthesis and pharmacological evaluation of chalcone derivatives as acetylcholinesterase inhibitors” (Bioorg Med Chem, 2014).

Experiments:
Acetylcholinesterase [1] = target: T1, Acetylcholinesterase (Homo sapiens, UniProt P22303); assay: Inhibition of AChE (unknown origin) using acetylthiocholine iodide as substrate incubated for 25 mins by Ellman's method
In short: (§1)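 Ellman spectrophotometric assay, slightly modified. Compounds were dissolved in tween 80 (0.06% final per reaction), then diluted in 2% tween 80–water. The enzyme, substrate (acetylthiocholine iodide for AChE, butyrylthiocholine iodide for BuChE) and compound were incubated in Na2HPO4/NaH2PO4 buffer pH 8.0 at 30 °C for 25 min. The reaction was stopped with 20% SDS, 10 mmol/L DTNB was added, and absorbance was read at 412 nm. Five concentrations per compound, in triplicate, spanned 20–80% inhibition. IC50 was calculated by the Bliss method and reported as mean ± SD.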

Cholinesterase = Cholinesterase (Homo sapiens, UniProt P06276); assay: Inhibition of BuChE (unknown origin) using butyrylthiocholine iodide as substrate incubated for 25 mins by Ellman's method
Sequence of Cholinesterase (P06276 whole entry): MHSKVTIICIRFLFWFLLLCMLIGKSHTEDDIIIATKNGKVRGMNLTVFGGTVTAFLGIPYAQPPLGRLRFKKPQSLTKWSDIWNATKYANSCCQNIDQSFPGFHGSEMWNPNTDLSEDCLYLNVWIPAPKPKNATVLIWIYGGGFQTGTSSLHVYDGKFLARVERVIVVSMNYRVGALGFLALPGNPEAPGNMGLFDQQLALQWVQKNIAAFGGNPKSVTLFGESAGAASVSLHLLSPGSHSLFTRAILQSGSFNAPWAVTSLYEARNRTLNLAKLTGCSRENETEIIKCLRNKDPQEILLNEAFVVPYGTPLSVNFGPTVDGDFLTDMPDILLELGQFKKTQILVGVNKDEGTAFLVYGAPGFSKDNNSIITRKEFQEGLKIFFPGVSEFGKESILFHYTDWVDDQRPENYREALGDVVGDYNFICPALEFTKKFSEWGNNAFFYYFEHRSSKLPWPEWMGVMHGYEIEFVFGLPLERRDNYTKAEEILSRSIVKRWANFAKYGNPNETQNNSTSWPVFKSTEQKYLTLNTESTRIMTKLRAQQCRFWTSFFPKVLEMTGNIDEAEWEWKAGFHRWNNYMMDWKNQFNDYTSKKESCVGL
In short: as §1, with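 “min.” for “min. The reaction was stopped with 20% SDS, 10 mmol/L DTNB was added, and absorbance was read at 412 nm. Five concentrations per compound, in triplicate, spanned 20–80% inhibition.”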

[2] = target: Cholinesterases; ACHE & BCHE (Homo sapiens) (UniProt P06276+P22303); assay: Selectivity ratio of IC50 for BChE (unknown origin) to IC50 for AChE (unknown origin)
Sequence of Cholinesterases; ACHE & BCHE (Homo sapiens) (P06276 whole entry, looked up): as the sequence (P06276 whole entry) above
Sequence of Cholinesterases; ACHE & BCHE (Homo sapiens) (P22303 whole entry, looked up): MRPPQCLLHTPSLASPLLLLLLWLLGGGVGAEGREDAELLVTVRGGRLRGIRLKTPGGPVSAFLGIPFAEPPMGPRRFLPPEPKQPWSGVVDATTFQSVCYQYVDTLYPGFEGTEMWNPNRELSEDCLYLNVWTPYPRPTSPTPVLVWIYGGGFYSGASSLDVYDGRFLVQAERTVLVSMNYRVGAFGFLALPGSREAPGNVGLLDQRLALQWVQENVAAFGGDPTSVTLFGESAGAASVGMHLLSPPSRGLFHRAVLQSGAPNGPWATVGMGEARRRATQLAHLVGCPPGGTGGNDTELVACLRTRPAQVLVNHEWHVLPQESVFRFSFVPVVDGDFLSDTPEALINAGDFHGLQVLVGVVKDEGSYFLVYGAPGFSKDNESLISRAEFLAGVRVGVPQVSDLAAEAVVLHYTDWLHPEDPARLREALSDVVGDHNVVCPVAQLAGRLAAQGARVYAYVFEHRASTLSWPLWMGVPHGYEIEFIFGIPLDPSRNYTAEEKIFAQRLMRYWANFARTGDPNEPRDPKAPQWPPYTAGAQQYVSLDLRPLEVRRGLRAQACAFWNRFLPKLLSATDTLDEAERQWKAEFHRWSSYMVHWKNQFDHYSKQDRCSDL

[3] = Octanol-water partition coefficient, log P of the compound at pH 7.4 by classical shake-flask method; format: physicochemical
Acetylcholinesterase [4] = target: T1, Acetylcholinesterase; assay: Competitive inhibition of AChE (unknown origin) incubated for 25 mins by Lineweaver-Burk plot analysis
Acetylcholinesterase [5] = target: T1, Acetylcholinesterase; assay: Non-competitive inhibition of AChE (unknown origin) incubated for 25 mins by Lineweaver-Burk plot analysis

T1 sequence (P22303 whole entry): as the sequence (P22303 whole entry, looked up) above

Structure (SMILES) | IC50 (Acetylcholinesterase [1]) [µM] | IC50 (Cholinesterase) [µM] | Ratio IC50 [2] | logD [3] | Ki (Acetylcholinesterase [4]) [µM] | Ki (Acetylcholinesterase [5]) [µM]
CN(C)CCCOc1ccc(C(=O)/C=C/c2ccccc2)cc1 | 10.5 | 32.3 | 3.08 | 1.59 | – | –
CCN(CC)CCCOc1ccc(C(=O)/C=C/c2ccccc2)cc1 | 22.5 | 20.1 | 0.89 | 1.71 | – | –
CCCN(CCC)CCCCOc1ccc(C(=O)/C=C/c2ccccc2)cc1 | 5.91 | 8.84 | 1.5 | 1.95 | – | –
CCCCN(CCCC)CCCCOc1ccc(C(=O)/C=C/c2ccccc2)cc1 | 21.9 | 41.9 | 1.91 | 2.09 | – | –
CCN(CC)CCOc1ccc(C(=O)/C=C/c2ccccc2)cc1 | 7.63 | 31.6 | 4.14 | 1.61 | – | –
CCCN(CCC)CCCCCOc1ccc(C(=O)/C=C/c2ccccc2)cc1 | 29.5 | 39.7 | 2.09 | 2.01 | – | –
CCCCN(CCCC)CCCOc1ccc(C(=O)/C=C/c2ccccc2)cc1 | 152 | 68.3 | 0.45 | 2.06 | – | –
CCN(CC)CCCCCCOc1ccc(C(=O)/C=C/c2ccccc2)cc1 | 50.4 | 18.5 | 0.37 | 1.91 | – | –
CN(C)CCOc1ccc(C(=O)/C=C/c2ccccc2)cc1 | 4.68 | 20.4 | 4.35 | 1.49 | 7.99 | 3.52
CCCCN(CCCC)CCOc1ccc(C(=O)/C=C/c2ccccc2)cc1 | 253 | 279 | 1.1 | 2 | – | –
CCCCN(CCCC)CCCCCOc1ccc(C(=O)/C=C/c2ccccc2)cc1 | 76.9 | 96.9 | – | 2.14 | – | –
CCN(CC)CCCCCOc1ccc(C(=O)/C=C/c2ccccc2)cc1 | 34.1 | 26.3 | 0.77 | 1.84 | – | –
CN(C)CCCCCCOc1ccc(C(=O)/C=C/c2ccccc2)cc1 | 14.2 | 10.4 | 0.73 | 1.8 | – | –
CCCCN(CCCC)CCCCCCOc1ccc(C(=O)/C=C/c2ccccc2)cc1 | 163 | 75.1 | 0.46 | 2.19 | – | –
CN(C)CCCCOc1ccc(C(=O)/C=C/c2ccccc2)cc1 | 8.95 | 11.8 | 1.32 | 1.64 | – | –
CCCN(CCC)CCCOc1ccc(C(=O)/C=C/c2ccccc2)cc1 | 24.6 | 10.1 | 0.41 | 1.91 | – | –
CCN(CC)CCCCOc1ccc(C(=O)/C=C/c2ccccc2)cc1 | 23.2 | 10.2 | 0.44 | 1.74 | – | –
CN(C)CCCCCOc1ccc(C(=O)/C=C/c2ccccc2)cc1 | 13.1 | 17.4 | 1.33 | 1.73 | – | –
CCCN(CCC)CCCCCCOc1ccc(C(=O)/C=C/c2ccccc2)cc1 | 44.1 | 40.7 | 0.92 | 2.07 | – | –
O=C(/C=C/c1ccccc1)c1ccc(O)cc1 [4'-HYDROXYCHALCONE] | > 500 | > 500 | – | – | – | –
CCCN(CCC)CCOc1ccc(C(=O)/C=C/c2ccccc2)cc1 | 64.5 | 52.6 | 0.81 | 1.86 | – | –
